The source made the active and inactive calls. The rule behind the calls is not given here.
What was measured:
Cavia porcellus [1] = organism: Cavia porcellus; test: Compound was evaluated for its activity in vitro with use of isolated guinea pig tracheal spiral strips in the presence (control ); type: functional; details: Trachea
In short: (§1)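 Guinea pig tracheal strips held at 2 g resting tension and stabilized 60 min, with bath fluid changed every 15 min. Contraction to carbachol 30 μM, wash, then restabilized 60 min. Cumulative agonist concentration-response curves were run, with responses expressed as % of carbachol maximum. L-cysteine 3 mM or L-serine borate 45 mM was preincubated 30 min. EC50 was derived by linear regression, and significance by paired t test (p<0.05).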

Cavia porcellus [2] = organism: Cavia porcellus; test: Compound was evaluated for its activity in vitro with use of isolated guinea pig tracheal spiral strips in the presence of L-serine borate (45 mM); type: functional; details: Trachea; in short: as §1
Cavia porcellus [3] = organism: Cavia porcellus; test: Compound was tested for FPL-55712 sensitivity in the absence of metabolic inhibitors; No sensitivity.; type: functional, organism-based
In short: (§2)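 Guinea pig tracheal strips at 2 g resting tension, stabilized 60 min, carbachol (30 μM) reference contraction, restabilized 60 min. FPL-55712 10 μM was preincubated 30 min before cumulative agonist curves, without metabolic inhibitors. EC50 values were compared with and without antagonist by Student's paired t test (p<0.05). Kb was obtained by the Furchgott method.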

Cavia porcellus [4] = organism: Cavia porcellus; test: Compound was evaluated for its activity in vitro with use of isolated guinea pig tracheal spiral strips in the presence of L-cysteine (3 mM); type: functional; details: Trachea; in short: as §1
Cavia porcellus [5] = organism: Cavia porcellus; test: Compound was tested for FPL-55712 sensitivity in the absence of metabolic inhibitors; Yes; type: functional, organism-based; in short: as §2
Cavia porcellus [6] = organism: Cavia porcellus; test: Compound was evaluated for its activity in vitro with use of isolated guinea pig tracheal spiral strips in the presence (control ); Not active; type: functional, Trachea; in short: as §1
Cavia porcellus [7] = organism: Cavia porcellus; test: Compound was tested for inhibition of LTE4 (8 nM)-induced contraction of isolated guinea pig trachea at 10 mM concentration.; type: functional; details: in the assay text read “10 µM” for “10 mM”
In short: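 Isolated guinea pig trachea contracted with LTE4 8 nM. Analogue present in the bath, and inhibition of the LTE4 contraction expressed as percent.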

Row | EC50 (Cavia porcellus [1]) | EC50 (Cavia porcellus [2]) | SMILES | also measured
1 | 4830 nM | – | CCCCCCCc1cccc(C/C=C/[C@H](SCC(N)C(=O)O)[C@H](O)CCCC(=O)O)c1 (some centres not stated) | –
2 | 1360 nM | 447 nM | CCCCCCCc1cccc(C/C=C/[C@H](SCC(NC(=O)CCC(N)C(=O)O)C(=O)NCC(=O)O)[C@H](O)CCCC(=O)O)c1 (some centres not stated) | –
3 | 1280 nM | 256 nM | CCCCCCOc1ccc(C/C=C/[C@H](SCC(NC(=O)CCC(N)C(=O)O)C(=O)NCC(=O)O)[C@H](O)CCCC(=O)O)cc1 (some centres not stated) | Sensitivity (Cavia porcellus [3]): No sensitivity
4 | 2680 nM | – | CCCCCCCc1ccc(C/C=C\[C@@H](SC[C@H](N)C(=O)NCC(=O)O)[C@@H](O)CCCC(=O)O)cc1 | EC50 (Cavia porcellus [4]): 251 nM
5 | – | – | CCCCCCCc1cccc(C/C=C/[C@H](SC[C@H](N)C(=O)NCC(=O)O)[C@H](O)CCCC(=O)O)c1 | EC50 (Cavia porcellus [4]): 4770 nM
6 | 9100 nM | – | CCCCCCOc1ccc(C/C=C/[C@H](SC[C@H](N)C(=O)NCC(=O)O)[C@H](O)CCCC(=O)O)cc1 | Sensitivity (Cavia porcellus [5]): Active
7 | 13000 nM | – | CCCCC/C=C/c1cccc(C/C=C/[C@H](SC[C@H](N)C(=O)NCC(=O)O)[C@H](O)CCCC(=O)O)c1 | –
8 | 3820 nM | 451 nM | CCCCC/C=C/c1ccc(C/C=C/[C@H](SCC(NC(=O)CCC(N)C(=O)O)C(=O)NCC(=O)O)[C@H](O)CCCC(=O)O)cc1 (some centres not stated) | –
9 | – | – | CCCCCCOc1ccccc1C/C=C/[C@H](SC[C@H](N)C(=O)NCC(=O)O)[C@H](O)CCCC(=O)O | EC50 (Cavia porcellus [6]): Not Active; Inhibition (Cavia porcellus [7]): 18%
10 | – | – | CCCCCCCc1ccccc1C/C=C/[C@H](SC[C@H](N)C(=O)NCC(=O)O)[C@H](O)CCCC(=O)O | EC50 (Cavia porcellus [4]): 1870 nM
11 | – | – | CCCCCCOc1cccc(C/C=C/[C@H](SC[C@H](N)C(=O)NCC(=O)O)[C@H](O)CCCC(=O)O)c1 | EC50 (Cavia porcellus [6]): Not Active; Inhibition (Cavia porcellus [7]): 24%
12 | 3.92 nM | – | CCCCC/C=C\C\C=C/C=C/C=C/[C@@H](SC[C@H](N)C(=O)NCC(=O)O)[C@@H](O)CCCC(=O)O [LEUKOTRIENE D4] | EC50 (Cavia porcellus [4]): 0.513 nM
13 | 574 nM | 74.5 nM | CCCCCCCc1ccc(C/C=C/[C@H](SCC(NC(=O)CCC(N)C(=O)O)C(=O)NCC(=O)O)[C@H](O)CCCC(=O)O)cc1 (some centres not stated) | –
14 | 1700 nM | – | CCCCCCCc1ccc(C/C=C/[C@H](SCC(N)C(=O)O)[C@H](O)CCCC(=O)O)cc1 (some centres not stated) | –
15 | – | – | CCCCCCCc1ccccc1C/C=C/[C@H](SCC(N)C(=O)O)[C@H](O)CCCC(=O)O (some centres not stated) | Inhibition (Cavia porcellus [7]): 28%
16 | 18600 nM | 18400 nM | CCCCCCCc1ccccc1C/C=C/[C@H](SCC(NC(=O)CCC(N)C(=O)O)C(=O)NCC(=O)O)[C@H](O)CCCC(=O)O (some centres not stated) | –
